Data set [1] can be described thus: Apparent permeability from apical to basolateral side in human Caco2 cells at 10 uM by HPLC-MS analysis. The format is ADME, cell-based. Particulars: Caco-2. The method in brief:
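Apical-to-basolateral transport across Caco-2 monolayers, integrity checked by TEER in every well. Compound at 10 μM, acceptor concentrations by HPLC-MS. Papp = (VA/(area × time)) × ([drug]acc/[drug]initial,donor), insert area 0.31 cm², in 10^-6 cm/s. Mean of n = 2.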

Data set [2] deals with T1, Free fatty acid receptor 3 (Homo sapiens, UniProt O14843).
T1 sequence (O14843 whole entry): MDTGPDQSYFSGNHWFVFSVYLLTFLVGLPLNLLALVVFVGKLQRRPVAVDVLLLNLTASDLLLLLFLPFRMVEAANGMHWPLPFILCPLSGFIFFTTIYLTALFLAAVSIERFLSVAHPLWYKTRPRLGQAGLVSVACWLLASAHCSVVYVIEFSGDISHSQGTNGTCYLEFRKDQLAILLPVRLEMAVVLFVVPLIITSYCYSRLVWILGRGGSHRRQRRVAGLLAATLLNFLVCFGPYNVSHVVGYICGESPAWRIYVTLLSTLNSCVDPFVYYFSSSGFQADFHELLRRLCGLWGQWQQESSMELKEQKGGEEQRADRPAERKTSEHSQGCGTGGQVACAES
The data set can be described thus: Agonist activity at human FFA3 receptor expressed in CHO cells assessed as induction of Ca2+ flux by fluo-8 dye based FLIPR assay. The format is functional, cell-based. Put shortly: (§1)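 CHO lines stably expressing the respective receptor (GPR43, GPR41 or GPR120) used for specificity screening. Cells loaded 1 h with Fluo-8 calcium dye and read by FLIPR; maximum fluorescence change over baseline taken as agonist response.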

Data set [3] deals with T2, Free fatty acid receptor 2 (Homo sapiens, UniProt O15552).
T2 sequence (O15552 whole entry): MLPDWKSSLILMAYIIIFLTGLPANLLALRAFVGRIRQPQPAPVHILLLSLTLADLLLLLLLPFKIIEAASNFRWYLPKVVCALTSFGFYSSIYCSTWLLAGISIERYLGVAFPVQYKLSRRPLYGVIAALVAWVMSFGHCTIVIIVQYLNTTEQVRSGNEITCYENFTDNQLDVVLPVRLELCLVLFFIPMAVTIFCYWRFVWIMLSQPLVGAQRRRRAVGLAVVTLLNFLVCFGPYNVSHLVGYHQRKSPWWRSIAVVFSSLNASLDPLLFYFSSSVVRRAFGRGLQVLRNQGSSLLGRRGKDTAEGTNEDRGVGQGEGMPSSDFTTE
The data set can be described thus: Agonist activity at human FFA2 receptor expressed in CHO cells assessed as induction of Ca2+ flux by fluo-8 dye based FLIPR assay. The class given is functional, cell-based. The method in brief:
as §1

Data set [4] is described as follows: Observed AUC infinity in JAXC57BL/6J mouse at 10 mg/kg, iv through bolus administration measured after 10 to 240 mins by HPLC-MS analysis. The class given is ADME, organism-based. Also noted: dose 10 mg/kg, route intravenous, time infinity. The conditions noted are these: C57BL/6J, in vivo. Put shortly:
(§2)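 Male C57BL/6J mice given 10 mg/kg as tail-vein bolus in 10% β-cyclodextrin (5 ml/kg). Plasma by cardiac puncture at 10, 30, 60, 120 and 240 min (n=5 per time point), stored at -70°C. Levels by HPLC-MS/MS; parameters from group data by linear trapezoidal rule.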

A short description of data set [5]: Observed AUC infinity in JAXC57BL/6J mouse at 10 mg/kg, po administered through plastic gavage as single dose measured up to 240 mins by HPLC-MS analysis. The format is ADME, organism-based. Also noted: dose 10 mg/kg, time infinity, route oral. Particulars: C57BL/6J, in vivo. The method in brief:
(§3)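 Male C57BL/6J mice dosed orally by gavage, 10 mg/kg single dose in 10% β-cyclodextrin (5 ml/kg). Plasma sampled at 30, 60, 120, 240 and 360 min (n=5 per time point), with 360 min excluded from calculations. HPLC-MS/MS quantitation; Cmax, Tmax and AUC from group data by linear trapezoidal rule.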

Data set [6] can be described thus: Tmax in JAXC57BL/6J mouse at 10 mg/kg, iv through bolus administration measured after 10 to 240 mins by HPLC-MS analysis. The format is ADME, organism-based. Particulars: C57BL/6J, in vivo. The method in brief:
as §2

For data set [7], the target named is T3, Free fatty acid receptor 1 (Homo sapiens, UniProt O14842). The data set can be described thus: Agonist activity at human FFA1 receptor expressed in CHO cells assessed as induction of Ca2+ flux by fluo-8 dye based FLIPR assay. The format is functional, cell-based. Put shortly: (§4)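 CHO cells stably expressing human GPR40 seeded 24 h before assay, loaded 1 h with Fluo-8 calcium dye, read on FLIPR. Agonist response taken as maximum fluorescence change over baseline; concentration-response curves fitted for EC50. Efficacy expressed relative to GW9508 at 5 μM.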
T3 sequence (O14842 whole entry): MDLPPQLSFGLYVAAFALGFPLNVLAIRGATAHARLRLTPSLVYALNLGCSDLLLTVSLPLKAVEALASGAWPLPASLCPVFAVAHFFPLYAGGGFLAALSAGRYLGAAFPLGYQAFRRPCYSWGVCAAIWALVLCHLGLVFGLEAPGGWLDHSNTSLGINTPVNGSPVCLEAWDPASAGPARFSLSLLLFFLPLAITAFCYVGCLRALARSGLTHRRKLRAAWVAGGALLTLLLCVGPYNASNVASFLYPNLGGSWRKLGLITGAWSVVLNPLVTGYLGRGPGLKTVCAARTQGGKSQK

Data set [8] can be described thus: Oral bioavailability in JAXC57BL/6J mouse at 10 mg/kg administered through plastic gavage as single dose measured up to 240 mins by HPLC-MS analysis. The class given is ADME, organism-based. Particulars: C57BL/6J, in vivo. The method in brief: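 F = AUC0-∞ oral / AUC0-∞ i.v. × 100%, from male C57BL/6J mice given 10 mg/kg in 10% β-cyclodextrin by gavage or tail-vein bolus. n=5 per time point; plasma drug by HPLC-MS/MS.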

Data set [9] is described as follows: Cmax in JAXC57BL/6J mouse at 10 mg/kg, po administered through plastic gavage as single dose measured up to 240 mins by HPLC-MS analysis. The class given is ADME, organism-based. On the set-up: dose 10 mg/kg, route oral. Particulars: C57BL/6J, in vivo. Put shortly: as §3
Data set [10] has as its target T4, Free fatty acid receptor 4 (Homo sapiens, UniProt Q5NUL3).
T4 sequence (Q5NUL3 whole entry): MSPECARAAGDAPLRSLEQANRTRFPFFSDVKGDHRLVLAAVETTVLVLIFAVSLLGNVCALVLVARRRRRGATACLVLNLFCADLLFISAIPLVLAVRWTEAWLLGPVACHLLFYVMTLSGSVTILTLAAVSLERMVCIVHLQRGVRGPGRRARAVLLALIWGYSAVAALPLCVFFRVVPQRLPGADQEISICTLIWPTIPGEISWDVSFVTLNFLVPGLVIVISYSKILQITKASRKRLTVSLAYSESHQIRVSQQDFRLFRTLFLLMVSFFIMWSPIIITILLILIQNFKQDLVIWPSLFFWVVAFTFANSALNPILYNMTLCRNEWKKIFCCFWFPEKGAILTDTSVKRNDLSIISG
Description: Agonist activity at human FFA4 receptor expressed in CHO cells assessed as induction of Ca2+ flux by fluo-8 dye based FLIPR assay. The class given is functional, cell-based. The method in brief: as §1

Data set [11] can be described thus: Protein binding in human plasma at 1 uM after 5 hrs by HPLC-MS/MS analysis. The conditions noted are these: read-out: PPB (converted). The format is ADME, cell-free. Put shortly: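 Equilibrium dialysis (12–14 kDa MWCO) of plasma spiked at 1 μM (1% solvent) against PBS pH 7.4, 5 h at 37°C with shaking, quadruplicates. Chambers matrix-matched, precipitated with acetonitrile and analysed by HPLC-MS/MS. Bound % = (1 − buffer/plasma peak area) × 100; recovery checked against undialyzed spiked plasma.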

Data set [12] deals with T3, Free fatty acid receptor 1. Description: Agonist activity at human FFA1 receptor expressed in CHO cells assessed as induction of Ca2+ flux by fluo-8 dye based FLIPR assay relative to GW9508. The class given is functional, cell-based. The method in brief: as §4
Data set [13] in a line: Intrinsic clearance in BALB/c mouse liver microsomes at 2 uM up to 40 mins by HPLC-MS analysis. The format is ADME. Put shortly:
(§5)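 Pooled liver microsomes from male BALB/c mice at 0.42 mg protein/ml in 100 mM potassium phosphate pH 7.4 with MgCl2, NADPH and a G6P/G6PDH regenerating system. Compound 2 μM (1.6% solvent), 37°C, five time points over 40 min, duplicates. Quenched in acetonitrile, analysed by HPLC-MS/MS. kel from ln(AUC) versus time; T1/2 = 0.693/kel; CLint scaled to incubation volume per mg microsomes.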

The nature of data set [14]: Cmax in JAXC57BL/6J mouse at 10 mg/kg, iv through bolus administration measured after 10 to 240 mins by HPLC-MS analysis. The conditions noted are these: C57BL/6J, in vivo. On the set-up: dose 10 mg/kg, route intravenous. The class given is ADME, organism-based. Put shortly: as §2
Data set [15] can be described thus: Half life in BALB/c mouse liver microsomes at 2 uM by HPLC-MS analysis. The format is ADME. Put shortly: as §5
Data set [16] in a line: Tmax in JAXC57BL/6J mouse at 10 mg/kg, po administered through plastic gavage as single dose by HPLC-MS analysis. The format is ADME, organism-based. The conditions noted are these: C57BL/6J, in vivo. Put shortly:
as §3

Data set [17] in a line: Kinetic aqueous solubility of the compound in PBS buffer […] at pH 7.4 after 2 hrs by UV-Visible spectrophotometric analysis. Particulars: read-out: Kinetic_solubility. The class given is physicochemical. Put shortly: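 Equilibrated 2 h at 25°C with shaking, then filtered. Filtrates read by UV-Vis scan against 0–400 μM calibration curves in methanol/PBS.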

Structures are written as SMILES.

Regarding `C[C@]12CC[C@H]3[C@@H](CCC4=CC(=O)CC[C@@]43C)[C@@H]1CC[C@@H]2O` [TESTOSTERONE], the Papp A→B at 10 µM in data set [1] amounted to 13.6 ×10⁻⁶ cm/s.

Turning to `Cl.O=C(O)CCc1ccc(OCc2ccc(CN3CCC4(CC3)CC(Cc3ccc(F)cc3)CCO4)cc2)cc1` (stereo not drawn), the EC50 in [2] is above 10 µM; in data set [3], above 10 µM; in [7], 0.41 µM; in [10], above 10 µM. Also, the area under the curve AUC(0-inf) in data set [4] is 1790 ng·h/mL; in data set [5] it was 184 ng·h/mL. Besides, the Tmax in [6] was 10 min; in [16], 30 min. In [8], this compound showed a bioavailability of 10.3%. Moreover, the Cmax stood at 226 ng/mL in data set [9] and 2770 ng/mL in [14]. Besides, the fraction unbound at 5 h, 1 µM in data set [11] was 0.017. In [1], the apical-to-basolateral permeability (Papp A→B) at 10 µM was 8.7 ×10⁻⁶ cm/s. In addition, in data set [12], the maximal response (Emax) was 88%. In addition, the CLint at 40 min, 2 µM in data set [13] came out at 71.3 µL/min/mg. For the same compound, the half-life at 2 µM in data set [15] worked out at 23.4 min. Also, the solubility kinetic at 2 h in [17] was found to be 143 µM.

`O=C(O)CCc1ccc(OCc2ccc(CN3CCC4(CC3)CC(Cc3nc(-c5cccnc5)no3)CCO4)cc2)cc1` (stereo not drawn): the EC50 in data set [7] is above 20 µM.

With `O=C(O)CCc1ccc(OCc2ccc(CN3CCC4(CC3)CC(Cc3ccc(C(F)(F)F)cc3)CCO4)cc2)cc1` (stereo not drawn), the half-maximal effective concentration (EC50) in data set [7] came out at 1.27 µM. In addition, in data set [12], the Emax came out at 74%.

On to `O=C(O)CCc1ccc(OCc2ccc(CN3CCC4(CCCCO4)CC3)cc2)cc1`, for which, in data set [7], the EC50 was above 20 µM.

For `CCOC1CCOC2(CCN(Cc3ccc(COc4ccc(CCC(=O)O)cc4)cc3)CC2)C1` (stereo not drawn), in data set [7], the EC50 was above 20 µM.

In the case of `COC1CCOC2(CCN(Cc3ccc(COc4ccc(CCC(=O)O)cc4)cc3)CC2)C1` (stereo not drawn), the EC50 in data set [7] is above 20 µM.

For `O=C(O)CCc1ccc(OCc2ccc(CN3CCC4(CC3)CC(OCc3cccc(F)c3)CCO4)cc2)cc1` (stereo not drawn), in [7], the EC50 was determined as 1.3 µM. Further, in [12], the Emax worked out at 98%.

Take `Cl.O=C(O)CCc1ccc(OCc2ccc(CN3CCC4(CC3)CC(Cc3ccccc3)CCO4)cc2)cc1` (stereo not drawn): the EC50 in data set [2] is above 10 µM; in data set [3], above 10 µM; in data set [7], 0.055 µM; in [10] it was above 10 µM. Also, the fraction unbound at 5 h, 1 µM in [11] was 0.012. Moreover, the Papp A→B at 10 µM in data set [1] is 12 ×10⁻⁶ cm/s. For the same compound, the Emax in [12] was 93%. In data set [13], this compound showed a CLint at 40 min, 2 µM of 196 µL/min/mg. The half-life at 2 µM in data set [15] came out at 8.5 min. In addition, in [17], the solubility kinetic at 2 h is 151 µM.

Regarding `O=C(O)CCc1ccc(OCc2ccc(CN3CCC4(CC3)CC(OCc3ccc(C(F)(F)F)cc3)CCO4)cc2)cc1` (stereo not drawn), the concentration giving a half-maximal response (EC50) in data set [7] is above 20 µM.

Consider `O=C(O)CCc1ccc(OCc2ccc(CN3CCC4(CC3)CC(Cc3cccc(F)c3)CCO4)cc2)cc1` (stereo not drawn), for which, in data set [7], the EC50 was above 20 µM.

These data come from ChEMBL document CHEMBL3864132, “Free fatty acid receptor 1 (GPR40) agonists containing spirocyclic periphery inspired by LY2881835” (Bioorg Med Chem, 2016).
